Activity calls are given as the source filed them. The rule behind the calls is not given here.
Tests used:
Type in all cases: cell-based
[1] = biological target: Toll-like receptor 5 (Homo sapiens) (UniProt O60602); assay: Activity at human TLR5 expressed in HEK293 cells co-expressing secreted alkaline phosphatase assessed as induction of NF-kappaB/AP-1 promoter activity by measuring increase in secreted alkaline phosphatase level by spectrophotometric method
Method in brief: (§1)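 HEK293 cells stably co-transfected with the relevant human TLR (2, 3, 4, 5, 7, 8 or 9) plus an NF-κB/AP-1-driven secreted alkaline phosphatase reporter, kept in selection medium. Cells at ~10⁵ cells/ml were exposed to graded concentrations of stimuli in 384-well format, liquid-handler assisted. Supernatant sAP was read at 620 nm with an alkaline phosphatase-specific chromogen.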

[2] = biological target: Toll-like receptor 3 (Homo sapiens) (UniProt O15455); assay: Activity at human TLR3 expressed in HEK293 cells co-expressing secreted alkaline phosphatase assessed as induction of NF-kappaB/AP-1 promoter activity by measuring increase in secreted alkaline phosphatase level by spectrophotometric method; method in brief: as §1
[3] = biological target: Toll-like receptor 4 (Homo sapiens) (UniProt O00206); assay: Activity at human TLR4 expressed in HEK293 cells co-expressing secreted alkaline phosphatase assessed as induction of NF-kappaB/AP-1 promoter activity by measuring increase in secreted alkaline phosphatase level by spectrophotometric method; method in brief: as §1
[4] = biological target: Toll-like receptor 2 (Homo sapiens) (UniProt O60603); assay: Activity at human TLR2 expressed in HEK293 cells co-expressing secreted alkaline phosphatase assessed as induction of NF-kappaB/AP-1 promoter activity by measuring increase in secreted alkaline phosphatase level by spectrophotometric method; method in brief: as §1
Toll-like receptor 8 = biological target: T1, Toll-like receptor 8 (Homo sapiens, UniProt Q9NR97); assay: Agonist activity at human TLR8 expressed in HEK293 cells co-expressing secreted alkaline phosphatase assessed as induction of NF-kappaB/AP-1 promoter activity by measuring increase in secreted alkaline phosphatase level by spectrophotometric method; method in brief: as §1
T1 sequence (Q9NR97 whole entry): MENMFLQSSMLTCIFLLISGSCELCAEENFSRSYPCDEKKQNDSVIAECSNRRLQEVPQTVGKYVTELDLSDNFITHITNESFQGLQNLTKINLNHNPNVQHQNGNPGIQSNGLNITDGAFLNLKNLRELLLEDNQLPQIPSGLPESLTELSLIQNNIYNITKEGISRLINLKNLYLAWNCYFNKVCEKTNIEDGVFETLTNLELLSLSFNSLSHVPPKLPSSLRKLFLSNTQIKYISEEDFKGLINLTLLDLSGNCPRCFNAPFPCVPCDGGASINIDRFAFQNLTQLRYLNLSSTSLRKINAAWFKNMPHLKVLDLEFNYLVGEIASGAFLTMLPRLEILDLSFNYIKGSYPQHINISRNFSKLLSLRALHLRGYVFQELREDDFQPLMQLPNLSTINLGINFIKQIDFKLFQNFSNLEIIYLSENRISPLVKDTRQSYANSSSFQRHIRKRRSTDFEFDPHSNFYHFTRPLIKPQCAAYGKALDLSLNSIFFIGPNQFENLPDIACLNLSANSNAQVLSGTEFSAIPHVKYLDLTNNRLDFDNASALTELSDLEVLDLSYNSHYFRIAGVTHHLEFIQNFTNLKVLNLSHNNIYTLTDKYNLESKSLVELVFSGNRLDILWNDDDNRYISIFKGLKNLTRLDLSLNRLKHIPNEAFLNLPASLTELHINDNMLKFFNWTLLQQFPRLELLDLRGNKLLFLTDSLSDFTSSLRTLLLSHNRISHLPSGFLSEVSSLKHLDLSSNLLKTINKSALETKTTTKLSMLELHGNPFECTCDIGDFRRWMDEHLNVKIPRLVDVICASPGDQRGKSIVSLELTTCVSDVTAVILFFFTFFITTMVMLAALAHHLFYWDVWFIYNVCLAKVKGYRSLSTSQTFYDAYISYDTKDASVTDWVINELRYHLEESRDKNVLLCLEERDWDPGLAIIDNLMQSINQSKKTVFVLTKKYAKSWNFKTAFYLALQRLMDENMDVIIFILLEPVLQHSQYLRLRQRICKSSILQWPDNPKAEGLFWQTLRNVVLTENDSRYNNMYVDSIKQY

Toll-like receptor 7 = biological target: T2, Toll-like receptor 7 (Homo sapiens, UniProt Q9NYK1); assay: Agonist activity at human TLR7 expressed in HEK293 cells co-expressing secreted alkaline phosphatase assessed as induction of NF-kappaB/AP-1 promoter activity by measuring increase in secreted alkaline phosphatase level by spectrophotometric method; method in brief: as §1
T2 sequence (Q9NYK1 whole entry): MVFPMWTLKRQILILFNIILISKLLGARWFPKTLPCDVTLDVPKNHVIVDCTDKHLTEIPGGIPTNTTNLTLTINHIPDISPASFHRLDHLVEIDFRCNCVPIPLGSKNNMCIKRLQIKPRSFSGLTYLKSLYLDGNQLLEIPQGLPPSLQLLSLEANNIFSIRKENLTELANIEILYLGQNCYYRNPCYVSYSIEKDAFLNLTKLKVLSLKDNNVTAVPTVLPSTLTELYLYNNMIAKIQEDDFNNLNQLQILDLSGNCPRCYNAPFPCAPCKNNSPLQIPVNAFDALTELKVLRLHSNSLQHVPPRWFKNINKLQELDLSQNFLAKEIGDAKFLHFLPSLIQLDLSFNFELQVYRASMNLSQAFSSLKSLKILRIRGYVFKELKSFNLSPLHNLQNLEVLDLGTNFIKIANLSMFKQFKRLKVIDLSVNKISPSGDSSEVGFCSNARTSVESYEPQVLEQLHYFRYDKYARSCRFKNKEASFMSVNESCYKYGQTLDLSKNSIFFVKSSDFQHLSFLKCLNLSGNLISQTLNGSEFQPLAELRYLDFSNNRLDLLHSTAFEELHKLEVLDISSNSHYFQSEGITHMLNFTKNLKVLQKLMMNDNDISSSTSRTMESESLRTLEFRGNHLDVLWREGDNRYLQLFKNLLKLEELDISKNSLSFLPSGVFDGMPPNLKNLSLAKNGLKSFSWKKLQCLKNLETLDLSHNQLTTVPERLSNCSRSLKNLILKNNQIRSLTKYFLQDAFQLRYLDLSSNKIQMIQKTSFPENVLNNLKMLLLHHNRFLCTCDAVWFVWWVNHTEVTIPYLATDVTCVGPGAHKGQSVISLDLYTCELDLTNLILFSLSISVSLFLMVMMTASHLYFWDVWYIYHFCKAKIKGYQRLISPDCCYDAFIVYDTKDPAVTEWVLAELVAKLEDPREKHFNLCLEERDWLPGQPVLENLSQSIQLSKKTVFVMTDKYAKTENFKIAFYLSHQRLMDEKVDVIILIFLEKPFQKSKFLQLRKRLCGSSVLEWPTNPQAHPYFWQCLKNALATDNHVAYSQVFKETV

Sequence of Toll-like receptor 5 (Homo sapiens) (O60602 whole entry): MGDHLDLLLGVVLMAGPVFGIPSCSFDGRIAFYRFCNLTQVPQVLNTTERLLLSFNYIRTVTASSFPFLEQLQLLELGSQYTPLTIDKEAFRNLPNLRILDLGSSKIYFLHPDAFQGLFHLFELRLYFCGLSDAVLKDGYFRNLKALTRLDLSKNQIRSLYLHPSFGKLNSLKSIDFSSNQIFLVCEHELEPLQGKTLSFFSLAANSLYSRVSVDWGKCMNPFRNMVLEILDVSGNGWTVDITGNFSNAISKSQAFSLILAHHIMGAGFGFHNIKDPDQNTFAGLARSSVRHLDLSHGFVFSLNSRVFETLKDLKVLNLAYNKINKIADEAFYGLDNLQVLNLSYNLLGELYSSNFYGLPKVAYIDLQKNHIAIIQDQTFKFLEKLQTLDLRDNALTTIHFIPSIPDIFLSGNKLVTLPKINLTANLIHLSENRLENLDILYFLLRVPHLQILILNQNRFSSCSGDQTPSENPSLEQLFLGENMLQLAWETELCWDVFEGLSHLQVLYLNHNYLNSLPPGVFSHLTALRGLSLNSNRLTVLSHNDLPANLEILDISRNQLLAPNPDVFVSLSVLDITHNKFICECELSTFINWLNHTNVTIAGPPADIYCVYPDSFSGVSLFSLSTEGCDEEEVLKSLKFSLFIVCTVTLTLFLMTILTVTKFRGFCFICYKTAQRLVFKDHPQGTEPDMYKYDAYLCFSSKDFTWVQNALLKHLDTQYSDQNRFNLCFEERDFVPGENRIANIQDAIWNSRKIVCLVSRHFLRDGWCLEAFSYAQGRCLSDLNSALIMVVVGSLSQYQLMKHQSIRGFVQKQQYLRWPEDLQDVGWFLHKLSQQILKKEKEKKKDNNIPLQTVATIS
Sequence of Toll-like receptor 4 (Homo sapiens) (O00206 whole entry): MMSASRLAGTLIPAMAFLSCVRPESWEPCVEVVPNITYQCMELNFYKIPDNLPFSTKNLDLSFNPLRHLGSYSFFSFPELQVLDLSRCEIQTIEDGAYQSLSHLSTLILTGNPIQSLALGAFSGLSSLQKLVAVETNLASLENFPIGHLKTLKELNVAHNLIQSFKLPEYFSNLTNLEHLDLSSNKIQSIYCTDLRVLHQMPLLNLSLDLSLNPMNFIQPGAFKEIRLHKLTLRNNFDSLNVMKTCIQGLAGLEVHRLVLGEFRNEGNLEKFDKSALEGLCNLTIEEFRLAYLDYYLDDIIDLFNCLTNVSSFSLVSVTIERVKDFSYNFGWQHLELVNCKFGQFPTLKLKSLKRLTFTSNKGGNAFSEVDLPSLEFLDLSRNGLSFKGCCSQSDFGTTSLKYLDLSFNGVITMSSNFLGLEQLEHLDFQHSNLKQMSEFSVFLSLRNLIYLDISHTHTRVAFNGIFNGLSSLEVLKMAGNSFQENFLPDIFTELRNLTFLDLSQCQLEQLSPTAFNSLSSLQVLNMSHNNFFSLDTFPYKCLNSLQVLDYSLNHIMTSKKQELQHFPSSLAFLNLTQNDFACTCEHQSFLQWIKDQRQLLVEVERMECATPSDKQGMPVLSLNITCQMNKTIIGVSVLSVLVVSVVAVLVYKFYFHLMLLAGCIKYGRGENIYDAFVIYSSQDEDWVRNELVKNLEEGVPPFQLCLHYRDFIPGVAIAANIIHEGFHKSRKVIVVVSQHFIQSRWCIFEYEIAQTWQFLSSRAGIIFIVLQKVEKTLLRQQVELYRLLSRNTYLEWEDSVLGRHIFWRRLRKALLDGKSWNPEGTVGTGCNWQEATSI
Sequence of Toll-like receptor 3 (Homo sapiens) (O15455 whole entry): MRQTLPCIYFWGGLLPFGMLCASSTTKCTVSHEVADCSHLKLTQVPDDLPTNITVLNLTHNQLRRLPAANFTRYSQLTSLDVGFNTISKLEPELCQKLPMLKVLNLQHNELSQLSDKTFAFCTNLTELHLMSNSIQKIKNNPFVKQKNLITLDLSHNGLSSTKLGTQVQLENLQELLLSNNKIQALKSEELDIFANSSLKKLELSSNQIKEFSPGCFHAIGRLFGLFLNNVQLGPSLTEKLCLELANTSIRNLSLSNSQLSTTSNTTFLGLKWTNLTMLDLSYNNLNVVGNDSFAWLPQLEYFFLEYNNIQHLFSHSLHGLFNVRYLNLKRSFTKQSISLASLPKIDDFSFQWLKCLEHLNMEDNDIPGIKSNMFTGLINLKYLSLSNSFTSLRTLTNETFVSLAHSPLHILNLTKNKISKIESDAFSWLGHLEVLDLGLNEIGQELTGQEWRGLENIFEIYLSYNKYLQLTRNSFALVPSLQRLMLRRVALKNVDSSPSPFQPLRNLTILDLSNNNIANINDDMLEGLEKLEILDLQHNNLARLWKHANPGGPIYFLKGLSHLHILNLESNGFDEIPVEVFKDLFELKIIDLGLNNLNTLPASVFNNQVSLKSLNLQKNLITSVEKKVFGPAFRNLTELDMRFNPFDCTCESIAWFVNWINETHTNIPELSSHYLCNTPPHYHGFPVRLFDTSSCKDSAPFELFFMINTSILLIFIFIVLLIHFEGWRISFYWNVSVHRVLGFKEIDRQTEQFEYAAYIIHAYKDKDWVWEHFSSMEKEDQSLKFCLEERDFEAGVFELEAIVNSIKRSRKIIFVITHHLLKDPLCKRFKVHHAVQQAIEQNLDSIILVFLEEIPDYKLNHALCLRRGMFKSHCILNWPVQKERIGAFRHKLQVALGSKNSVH
Sequence of Toll-like receptor 2 (Homo sapiens) (O60603 whole entry): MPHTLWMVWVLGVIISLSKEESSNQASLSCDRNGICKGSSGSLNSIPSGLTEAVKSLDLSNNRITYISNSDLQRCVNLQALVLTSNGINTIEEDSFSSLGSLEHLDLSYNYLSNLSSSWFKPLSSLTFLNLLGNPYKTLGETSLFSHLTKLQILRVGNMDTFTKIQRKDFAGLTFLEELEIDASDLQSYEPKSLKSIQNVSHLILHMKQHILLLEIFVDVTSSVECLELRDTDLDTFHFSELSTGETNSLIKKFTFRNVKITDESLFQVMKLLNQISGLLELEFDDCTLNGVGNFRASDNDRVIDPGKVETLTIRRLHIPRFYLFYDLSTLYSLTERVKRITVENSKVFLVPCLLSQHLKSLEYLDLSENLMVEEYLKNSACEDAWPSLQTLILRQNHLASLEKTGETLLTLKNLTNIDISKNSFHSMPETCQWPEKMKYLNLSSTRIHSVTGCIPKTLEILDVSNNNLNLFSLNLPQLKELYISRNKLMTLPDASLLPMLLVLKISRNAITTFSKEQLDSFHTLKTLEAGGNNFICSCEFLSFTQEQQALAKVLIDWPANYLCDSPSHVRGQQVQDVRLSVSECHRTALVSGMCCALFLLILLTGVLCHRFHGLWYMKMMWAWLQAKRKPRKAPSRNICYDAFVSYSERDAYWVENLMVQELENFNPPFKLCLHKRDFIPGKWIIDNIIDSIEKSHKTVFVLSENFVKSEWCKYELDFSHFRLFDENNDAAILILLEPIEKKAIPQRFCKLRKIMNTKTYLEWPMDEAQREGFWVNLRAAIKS

| SMILES | Activity [1] | Activity [2] | Activity [3] | Activity [4] | EC50 (Toll-like receptor 8) [nM] | EC50 (Toll-like receptor 7) [nM] |
| --- | --- | --- | --- | --- | --- | --- |
| CCCCNc1nc(N)nc(C)c1C#CCc1ccccc1 | inactive | inactive | inactive | inactive |  |  |
| CCCCCc1c(C)nc(N)nc1NCCCC | inactive | inactive | inactive | inactive | 1220 | 510 |
| CCCCNc1nc(N)nc(C)c1CCCC1CCCCC1 | inactive | inactive | inactive | inactive |  | 1100 |
| CCCCNc1nc(N)nc(C)c1CCCN1CCCC1 | inactive | inactive | inactive | inactive | 110 | 562 |
| CCCCNc1nc(N)nc(C)c1CCCn1ccc2ccccc21 | inactive | inactive | inactive | inactive | 1100 | 140 |
| CCCCNc1nc(N)nc(C)c1C#CCN1CCCCC1 | inactive | inactive | inactive | inactive | 3790 |  |
| CCCCNc1nc(N)nc(C)c1CCCN1CCN(c2ccccc2)CC1 | inactive | inactive | inactive | inactive | 92 | 1160 |
| CCCCNc1nc(N)nc(C)c1C | inactive | inactive | inactive | inactive | 3280 | 3400 |
| CCCCNc1nc(N)nc(C)c1CCCN1CCCCCC1 | inactive | inactive | inactive | inactive | 178 | 730 |
| CCCCNc1nc(N)nc(C)c1CCCN1Cc2ccccc2C1 | inactive | inactive | inactive | inactive | 29 | 375 |
| CCCCNc1nc(N)nc(C)c1CCCCN1CCOCC1 | inactive | inactive | inactive | inactive | 128 | 1400 |
| CCCCNc1nc(N)nc(C)c1CCCN1CCOCC1 | inactive | inactive | inactive | inactive | 280 | 46 |
| CCCCNc1nc(N)nc(C)c1CCc1ccccc1 | inactive | inactive | inactive | inactive | 1190 | 2820 |
| CCCC#Cc1c(C)nc(N)nc1NCCCC | inactive | inactive | inactive | inactive | 5000 |  |
| CCCCNc1nc(N)nc(C)c1C#C[Si](C)(C)C | inactive | inactive | inactive | inactive | 9240 |  |
| CCCCNc1nc(N)nc(C)c1C#CCN1CCOCC1 | inactive | inactive | inactive | inactive | 16200 |  |
| CCCCNc1nc(N)nc(C)c1CCCN1CCN(C(=O)OC(C)(C)C)CC1 | inactive | inactive | inactive | inactive | 300 |  |
| C#Cc1c(C)nc(N)nc1NCCCC | inactive | inactive | inactive | inactive | 4900 |  |
| CCCCNc1nc(N)nc(C)c1CCCN(CC)CC | inactive | inactive | inactive | inactive | 254 |  |
